High-throughput results from PubChem.
RBBP9 inh = human RBBP9 hydrolase inhibition. O75884. recombinant RBBP9, FP-Rh probe fluorescence polarization. inhibition, % at 7.94 µM. actives 0.2% (n = 220,000);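 active = inhibition above the campaign mean of all tested compounds plus 3 SD, cut at about 14% in these data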;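 note: plate controls were DMSO wells with RBBP9 for no effect and wells lacking RBBP9 protein for full effect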
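Controls: DMSO-treated enzyme wells and wells lacking RBBP9 | Material: RBBP9 protein | Technique: Fluorescence polarization | Replication: Single well per compound, no replicates | Buffer or medium: Tris-NaCl-Pluronic buffer, pH 8.0 | Timing: 30 min compound preincubation, 45 min probe labeling, 25 °C | Read-out basis: Percent inhibition from mP, scaled between DMSO and no-protein wells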
MCL1 BIM primary = inhibitors of human MCL1 binding to BIM-BH3 peptide; Q07820; GST-MCL1 / FITC-Bim-BH3 fluorescence polarization; inhibition, % at 10.9 µM; actives 0.68% (n = 320,000);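 active = inhibition above the mean inhibition of all tested compounds plus 3 SD, set per campaign, cut at about 40% in these data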;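 note: 0% = DMSO wells and 100% = unlabeled Bim-BH3 peptide control; higher means more loss of mP so more displacement of Bim peptide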
Target sequence (Q07820 whole entry, looked up): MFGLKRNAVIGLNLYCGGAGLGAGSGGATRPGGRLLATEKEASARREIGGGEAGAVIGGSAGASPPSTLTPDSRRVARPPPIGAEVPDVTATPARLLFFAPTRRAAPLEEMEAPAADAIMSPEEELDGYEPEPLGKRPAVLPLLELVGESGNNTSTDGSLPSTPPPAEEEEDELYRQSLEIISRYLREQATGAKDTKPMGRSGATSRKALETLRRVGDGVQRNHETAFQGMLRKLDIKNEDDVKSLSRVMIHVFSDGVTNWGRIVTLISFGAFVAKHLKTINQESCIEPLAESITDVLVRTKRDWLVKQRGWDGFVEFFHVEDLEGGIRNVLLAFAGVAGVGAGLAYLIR
Mcl-1 Bim block = human Bim-Mcl-1 interaction inhibition; inhibition, % at 10 µM; Bead-based flow cytometry, Bim peptide-Mcl-1 binding; Q07820; actives 0.1% (n = 190,000); in the data active = inhibition above about 40%;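 note: 0% = no compound tracer wells and 100% = peptide blocker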
Mcl1-Bid inh = Mcl-1/Bid interaction inhibition; TR-FRET Mcl-1/Bid-Dy647 peptide binding, 1536-well; inhibition, % at 21.7 µM; Q07820; actives 0.97% (n = 220,000);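 active = compounds that cut the binding signal by more than half at the single screening dose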;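 note: His-tagged Mcl-1 with europium anti-His antibody binding Bid BH3 peptide; 0% = Mcl-1 plus peptide wells and 100% = peptide-only wells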
EBV gp42 block = EBV gp42 inhibition; inhibition, % (tested at 21.74 µM); actives 0.42% (n = 220,000); Fluorescence polarization binding assay, mP read-out; in the data active = inhibition above about 50%
Target sequence (Q1HVG2 whole entry, looked up): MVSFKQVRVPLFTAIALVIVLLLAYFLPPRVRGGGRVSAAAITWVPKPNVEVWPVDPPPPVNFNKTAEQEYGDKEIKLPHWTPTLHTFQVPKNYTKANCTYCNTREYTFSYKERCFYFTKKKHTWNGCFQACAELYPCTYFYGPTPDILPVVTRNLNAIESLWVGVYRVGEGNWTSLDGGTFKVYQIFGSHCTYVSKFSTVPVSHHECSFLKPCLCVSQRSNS
Mcl1 Noxa PPI = Mcl-1/Noxa interaction inhibition. inhibition, % at 21.7 µM. AID 1022. Q07820. TR-FRET Mcl-1/Noxa peptide binding, 2 h. actives 1.5% (n = 220,000);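 active = compounds that cut the protein-peptide binding signal by more than 50% relative to plate controls in a single-dose test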;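 note: His-tagged Mcl-1 with rhodamine Noxa BH3 peptide and terbium anti-His antibody; 0% = Mcl-1 plus Noxa peptide wells and 100% = peptide-only wells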
An asterisk follows results filed as active; / = no result given. Compounds with a hit are over-represented: about 2.2% of the library has one in this group of screens.

SMILES | RBBP9 inh | MCL1 BIM primary | Mcl-1 Bim block | Mcl1-Bid inh | EBV gp42 block | Mcl1 Noxa PPI
CC(/C=C1\SC(=S)N(NS(=O)(=O)c2ccccc2)C1=O)=C\c1ccccc1 | -2.8 | 15.0 | / | -9.7 | 9.6 | 78.5*
CCOC(=O)c1c(-n2c(C)cc(C=O)c2C)sc2c1CCCC2 | -0.6 | -0.5 | -1.0 | -49.8 | -12.5 | 1.9
NS(=O)(=O)c1ccc(CCNC(=O)c2cc(-c3ccccn3)nc3ccc(Br)cc23)cc1 | -1.2 | 5.0 | 5.0 | -35.6 | -18.9 | 21.6
O=C(NCCO)c1nc(C(=O)c2ccccc2)c2ccccc2n1 | / | 5.1 | / | / | / | /
O=C(Nc1ccc2c(c1)nc1n2CCN(C2CCCCC2)C1)c1ccco1 | -2.4 | / | / | -54.6 | 16.0 | 83.7*
Cc1ccc(N2C(=O)C3C(C2=O)C(C(=O)c2ccc(Cl)cc2)N2CCCC32)cc1 (configuration not stated) | -7.4 | 72.2* | -3.0 | -9.4 | 51.9* | 8.9
O=C(NCc1ccco1)c1cc2c(s1)CSC2 | 1.8 | 36.6 | -1.0 | -23.6 | 19.2 | 78.6*
COCCCN1CC(=O)N2C(c3cccc(OC)c3OC)c3[nH]c4ccccc4c3C[C@H]2C1=O (some centres not stated) | / | 4.0 | / | / | / | /
CC(=O)Oc1ccc(C(=O)NC(C)CCc2ccccc2)cc1 (configuration not stated) | / | 5.1 | / | / | / | /
FC(F)(F)c1ccc(Cl)c(N/N=C/c2ccc(N3CCOCC3)s2)c1 | 1.6 | -1.8 | 2.0 | -22.0 | 0.0 | 67.4*
COc1ccc(-c2ncc3ccccn23)cc1OC | 4.3 | 0.7 | 0.0 | 51.0* | -14.2 | 22.5
CN(Cc1ccc(OC(F)F)cc1)C(=O)c1ccc2nccnc2c1 | 2.1 | 7.4 | -3.0 | 7.0 | 6.2 | -5.3
O=C(NC1CCCCCC1)C1CCN(C(=O)c2cccc(Cl)c2)CC1 | / | 1.0 | / | / | / | /
COc1ccc(OC)c(CCNC(=O)Cn2sc3nc(C)cc(C)c3c2=O)c1 | 8.6 | 15.8 | -10.0 | -19.4 | -37.1 | 56.2*
COc1ccc(CNCC(=O)Nc2sccc2C#N)cc1 | -12.3 | -0.8 | -4.0 | 28.2 | 3.7 | 52.6*
CCN(c1ccc(OC)cc1)S(=O)(=O)c1ccc2c(c1)CC(C)N2C(=O)C1CC1 (configuration not stated) | / | 8.8 | / | / | / | /
COc1ccc(CN2CCN(Cc3ccc(Br)cc3)CC2)c(OC)c1OC | / | -8.1 | / | / | / | /
C[C@@H]1CN(C(=O)c2cc(COc3cccc(C(F)(F)F)c3)on2)C[C@H](C)O1 | / | 4.0 | / | / | / | /
O=C(COC(=O)c1cc[n+]([O-])cc1)Nc1ccccc1Cl | -9.5 | -10.2 | 0.0 | 87.5* | -5.5 | -6.4
CC(C)N1CCc2c(sc(NC(=O)c3cc4cc([N+](=O)[O-])ccc4s3)c2C(N)=O)C1 | 2.2 | / | 1.0 | 35.1 | -16.9 | 76.3*
CCn1cc(S(=O)(=O)Nc2cc(F)ccc2C)cn1 | -5.9 | -3.2 | 0.0 | -4.3 | 7.8 | 2.4
C=C(C)C(=O)N1CC2(CC(c3cccc(NC(=O)/C=C\C=C/C)c3)=NO2)C[C@H]1C(N)=O (some centres not stated) | / | -12.8 | / | -26.0 | -0.3 | 28.4
CN(CC(=O)Nc1ccc(F)cc1)C(=O)CSc1nc2ncc(Cl)cc2[nH]1 | -7.1 | 0.3 | -3.0 | -5.2 | -0.8 | 67.3*
N#Cc1c(N)sc2c1CCCCCC2 | -13.3 | 17.6 | -7.0 | -42.6 | -24.4 | 12.8
Cc1ccc2c(c1)c1c3n2CCCNC3CCC1 (configuration not stated) | -2.1 | -2.3 | -6.0 | 63.4* | -7.6 | 2.2
SMILES | RBBP9 inh | MCL1 BIM primary | Mcl-1 Bim block | Mcl1-Bid inh | EBV gp42 block | Mcl1 Noxa PPI
O=[N+]([O-])c1ccc(-c2nc3ccc([N+](=O)[O-])cc3[nH]2)cc1 | -4.2 | 7.5 | 0.0 | 77.7* | 75.3* | 63.3*
CC(/C=C1\SC(=S)N(CCCC(=O)Nc2ccc(C(=O)O)c(O)c2)C1=O)=C\c1ccccc1 | -18.1 | 8.2 | -4.0 | 94.0* | 15.3 | 111.2*
Cc1cccc(NC(=O)CNC(=O)c2cccs2)n1 | / | 7.8 | / | / | / | /
O=c1cc(/N=C/c2coc3c(ccc4ccccc43)c2=O)[nH]c(=S)[nH]1 | -8.5 | 22.5 | -14.0 | -84.6 | -17.4 | 73.9*
CC1=C/C(=C(/c2cc(C)c(O)c(Br)c2)c2ccccc2S(=O)(=O)O)C=C(Br)C1=O | / | 42.9* | / | / | / | /
COc1ccc(C2C=C(c3ccc(Cl)cc3)Nc3nc(NC(C)=O)nn32)cc1 (configuration not stated) | -5.2 | 158.3* | 0.0 | -116.7 | 106.3* | 17.2
Cc1cc(OCC(=O)OCC(=O)N2CCc3ccccc3C2)ccc1Cl | / | 4.0 | / | / | / | /
CN1C(=O)c2ccc(N(C)C)cc2C1=O | -1.4 | 35.5 | -4.0 | -19.6 | 9.8 | -13.3
CN(Cc1ccccc1)C(=O)NC1CCCCC1 | 2.0 | -0.7 | / | -6.5 | -7.9 | -9.7
CCCN(CCC)CCNc1c(N2CCN(C(=O)OCC)CC2)c(=O)c1=O | 0.5 | 7.8 | 0.0 | -29.6 | -11.6 | 64.5*
CCOC(=O)c1c(NC(=O)C(=O)N/N=C/c2ccc(O)c(OC)c2)sc2c1CCCCC2 | 0.8 | 5.1 | 0.0 | -21.4 | -8.2 | 17.0
CSc1nc(SCC(N)=O)c2c3c(sc2n1)CN(C)CC3 | -11.9 | 20.5 | 0.0 | -11.2 | -1.8 | 33.4
COC(CNc1nc(SC)nc2sc3c(c12)CCN(C)C3)OC | / | 8.3 | / | / | / | /
CC1(C)CC(C(CC(=O)N2CCCC2)Cc2ccccc2)CCO1 (configuration not stated) | -0.5 | -3.0 | / | 34.2 | -23.2 | 27.1
COc1ccc(C=O)cc1OS(=O)(=O)c1ccc(NC(C)=O)cc1 | -7.7 | -2.8 | 0.0 | 9.2 | 5.0 | 10.1
CN1C(=O)N(C)C2(c3ccccc3)Nn3c(s/c(=C/c4ccccc4F)c3=O)=NC12c1ccccc1 (configuration not stated) | -1.6 | -2.3 | -2.0 | 4.6 | -19.6 | 6.8
Cc1ccccc1NS(=O)(=O)c1ccc(OCC(=O)N2CCCC2)cc1 | -8.2 | -3.0 | -2.0 | 3.6 | 2.4 | 57.6*
COc1c(N2CCNC(C)C2)c(F)cc2c(=O)c(C(=O)O)cn(C3CC3)c12 (configuration not stated) | / | 5.4 | / | / | / | /
Cc1ccc(N2C(=O)/C(=C/c3ccco3)SC2=S)cc1 | -8.4 | 15.6 | -1.0 | -12.6 | 4.4 | 29.5
Cc1cccc(NC(=O)CN2NS(=O)(=O)c3ccccc3C2=O)c1 | 1.9 | -3.8 | 0.0 | -1.8 | -14.2 | 10.8
NC1CCN(c2c(F)cc3c(=O)c(C(=O)O)cn(C4CC4)c3c2Cl)C1 (configuration not stated) | 0.6 | -11.5 | / | 63.0* | -2.7 | -36.8
